pEC50, pIC50: −log10 of the molar value. Active and inactive are the calls of the source. The rule behind the calls is not given here.
system: Isocitrate dehydrogenase [NADP] cytoplasmic (Homo sapiens), O75874 [R132H]; test: Inhibition of human C-terminal His8-tagged IDH1-R132H mutant expressed in Escherichia coli Rosetta assessed as inhibition of ketoreductase activity by measuring NADPH consumption preincubated for 10 mins followed by addition of NADPH and alpha-KG as substrate by fluorescence method
How it was run: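 Purified IDH1-R132H incubated with α-KG and NADPH; direct kinetic read of falling NADPH fluorescence, run in dose. Enzyme concentration kept below that of the screening assays so inhibitor stays far above enzyme. IC50 values are geometric means of at least three independent experiments.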

Chain of Isocitrate dehydrogenase [NADP] cytoplasmic (Homo sapiens), O75874 [R132H] (O75874 whole entry R132H): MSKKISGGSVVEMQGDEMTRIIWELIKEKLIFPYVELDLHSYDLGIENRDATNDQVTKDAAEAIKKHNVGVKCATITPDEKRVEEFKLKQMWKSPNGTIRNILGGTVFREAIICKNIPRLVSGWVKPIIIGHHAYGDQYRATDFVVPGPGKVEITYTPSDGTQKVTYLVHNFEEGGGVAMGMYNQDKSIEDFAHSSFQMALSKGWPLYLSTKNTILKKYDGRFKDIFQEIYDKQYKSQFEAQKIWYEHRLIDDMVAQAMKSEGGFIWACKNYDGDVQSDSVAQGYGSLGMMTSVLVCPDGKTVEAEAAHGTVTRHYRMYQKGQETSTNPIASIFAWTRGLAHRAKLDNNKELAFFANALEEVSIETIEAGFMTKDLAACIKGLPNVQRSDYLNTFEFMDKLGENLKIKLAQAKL

In the case of `Cc1ccccc1C(C(=O)NC1CCCCC1)N(C(=O)Cn1ccnc1C)c1cccc(F)c1` (stereo not given), the inhibition was “Active”.

system: Isocitrate dehydrogenase [NADP] cytoplasmic (Homo sapiens), O75874 [R132H]; test: (§1) Inhibition of IDH1-R132H mutant (unknown origin) expressed in human HA1EM cells assessed as suppression of R-2HG secretion measured after 72 hrs by LC-MS/MS analysis; assay type: cell-based
How it was run: (§2)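 HA1E-M cells (HEK-293 derivative) engineered to overexpress IDH1-R132H and release R-2HG into growth media. Compound treatment for 72 h, then R-2HG in conditioned media measured by LC-MS. Values normalized to DMSO-treated controls; EC50 from three independent experiments, each run in triplicate.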

For `Cc1ccccc1C(C(=O)NC1CCCCC1)N(C(=O)Cn1ccnc1C)c1cccc(F)c1` (stereo not given), the inhibition was “Dose-dependent effect”.

target: T1, Isocitrate dehydrogenase [NADP] cytoplasmic (Homo sapiens, UniProt O75874, R132H); test: as §1; assay type: cell-based; how it was run: as §2
Target sequence in this assay (O75874 whole entry R132H): as above

In the case of `Cc1ccccc1C(C(=O)NC1CCCCC1)N(C(=O)Cn1ccnc1C)c1cccc(F)c1` (stereo not given), the pEC50 was 7.22.

target: T1, Isocitrate dehydrogenase [NADP] cytoplasmic; test: Inhibition of human C-terminal His8-tagged IDH1-R132H mutant expressed in Escherichia coli Rosetta assessed as inhibition of ketoreductase activity by measuring NADPH consumption preincubated for 60 mins followed by addition of alpha-KG as substrate measured after 50 mins in presence of NADPH and Mg2+ by resazurin based diaphorase-coupled fluorescence assay
How it was run: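 IDH1-R132H–Mg2+ ketoreductase assay reading NADPH consumption through a diaphorase-coupled fluorescence reaction. Buffer contained 0.01% Tween 20 against aggregation. Primary screen at 15 μM in duplicate, with positives set at ≥60% inhibition in both replicates. Retests were in 8-point dose.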
Target sequence in this assay (O75874 2-414 R132H limits assumed): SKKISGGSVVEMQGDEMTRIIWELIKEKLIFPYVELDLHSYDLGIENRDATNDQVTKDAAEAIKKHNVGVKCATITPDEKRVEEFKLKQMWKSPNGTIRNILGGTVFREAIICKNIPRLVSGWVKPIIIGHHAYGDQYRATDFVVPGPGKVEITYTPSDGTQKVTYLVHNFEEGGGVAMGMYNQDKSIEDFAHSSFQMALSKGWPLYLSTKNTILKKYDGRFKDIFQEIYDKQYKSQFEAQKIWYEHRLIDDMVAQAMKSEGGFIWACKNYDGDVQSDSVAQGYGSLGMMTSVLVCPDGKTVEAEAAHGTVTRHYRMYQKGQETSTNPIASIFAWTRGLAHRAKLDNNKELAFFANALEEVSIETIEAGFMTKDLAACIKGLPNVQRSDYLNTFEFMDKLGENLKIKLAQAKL

Compared with `C[C@H]1CN([C@@H](C)CO)S(=O)(=O)c2ccc(C#Cc3cccc(F)c3)cc2O[C@H]1CN(C)C(=O)NC1CCCCC1`, `C[C@@H]1CN([C@@H](C)CO)S(=O)(=O)c2ccc(C#Cc3cccc(F)c3)cc2O[C@@H]1CN(C)C(=O)NC1CCCCC1` is 0.21 log units higher in pIC50: 5.20 for the first, 5.41 for the second. The second is the more potent here.

Compared with `C[C@@H]1CN([C@@H](C)CO)S(=O)(=O)c2ccc(C#Cc3cccc(F)c3)cc2O[C@H]1CN(C)C(=O)N(C)C1CCCCC1`, `C[C@@H]1CN([C@@H](C)CO)S(=O)(=O)c2ccc(C#Cc3cccc(F)c3)cc2O[C@H]1CN(C)C(=O)C1CCCCC1` is 1.12 log units higher in pIC50: 5.24 for the first, 6.36 for the second.

Compared with `C[C@@H]1CN([C@@H](C)CO)S(=O)(=O)c2ccc(C#Cc3ccc(F)c(F)c3)cc2O[C@H]1CN(C)C(=O)NC1CCCCC1`, `C[C@@H]1CN([C@H](C)CO)S(=O)(=O)c2ccc(C#Cc3cccc(F)c3)cc2O[C@H]1CN(C)C(=O)NC1CCCCC1` is 1.33 log units lower in pIC50: 7.55 for the first, 6.22 for the second.

First: COc1ccc(C#Cc2ccc3c(c2)O[C@@H](CN(C)C(=O)NC2CCCCC2)[C@H](C)CN([C@@H](C)CO)S3(=O)=O)cc1
Second: C[C@@H]1CN([C@@H](C)CO)S(=O)(=O)c2ccc(C#Cc3ccc(F)cc3)cc2O[C@H]1CN(C)C(=O)NC1CCCCC1
The pIC50 of the first is 0.39 log units lower: 7.04 for the first, 7.43 for the second. The second is the more potent here.

First: C[C@@H]1CN([C@@H](C)CO)S(=O)(=O)c2ccc(C#Cc3cccc(F)c3)cc2O[C@H]1CN(C)C(=O)Nc1ccccc1
Second: CCNC(=O)N(C)C[C@@H]1Oc2cc(C#Cc3cccc(F)c3)ccc2S(=O)(=O)N([C@@H](C)CO)C[C@H]1C
The pIC50 of the first is 0.34 log units lower: 5.51 for the first, 5.85 for the second. The second is the more potent here.

`C[C@@H]1CN([C@@H](C)CO)S(=O)(=O)c2ccc(C#Cc3cccnc3)cc2O[C@H]1CN(C)C(=S)NC1CCCCC1` and `C[C@@H]1CN([C@@H](C)CO)S(=O)(=O)c2ccc(C#Cc3cccnc3)cc2O[C@H]1CN(C)C(=O)NC1CCCCC1` are within 0.2 log units of each other in pIC50: 6.80 for the first, 6.85 for the second.

`C[C@@H]1CN([C@@H](C)CO)S(=O)(=O)c2ccc(C#Cc3ccccc3)cc2O[C@H]1CN(C)C(=O)NC1CCCCC1` and `C[C@@H]1CN([C@@H](C)CO)S(=O)(=O)c2ccc(C#Cc3ccccc3F)cc2O[C@H]1CN(C)C(=O)NC1CCCCC1` are within 0.2 log units of each other in pIC50: 7.12 for the first, 7.04 for the second.

Compared with `C[C@@H]1CN([C@@H](C)CO)S(=O)(=O)c2ccc(C#Cc3cccc(F)c3)cc2O[C@H]1CN(C)C(=O)NC1CCCC1`, `C[C@H]1CN([C@@H](C)CO)S(=O)(=O)c2ccc(C#Cc3cccc(F)c3)cc2O[C@@H]1CN(C)C(=O)NC1CCCCC1` is 1.10 log units lower in pIC50: 7.10 for the first, 6.00 for the second. The first is the more potent here.

Going from `C[C@@H]1CN([C@@H](C)CO)S(=O)(=O)c2ccc(C#Cc3cccnc3)cc2O[C@H]1CCC(=O)NC1CCCCC1` to `C[C@@H]1CN([C@@H](C)CO)S(=O)(=O)c2ccc(C#Cc3cncnc3)cc2O[C@H]1CN(C)C(=O)NC1CCCCC1`, the pIC50 rises from 5.04 to 6.49 (1.45 log units). The second is the more potent here.

Going from `C#Cc1ccc2c(c1)O[C@@H](CN(C)C(=O)NC1CCCCC1)[C@H](C)CN([C@@H](C)CO)S2(=O)=O` to `C[C@@H]1CN([C@@H](C)CO)S(=O)(=O)c2ccc(C#CBr)cc2O[C@H]1CN(C)C(=O)NC1CCCCC1`, the pIC50 falls from 5.11 to < 4.70. The first is the more potent here.

Compared with `Cc1noc(C)c1NC(=O)N(C)C[C@@H]1Oc2cc(C#Cc3cccc(F)c3)ccc2S(=O)(=O)N([C@@H](C)CO)C[C@H]1C`, `CCCNC(=O)N(C)C[C@@H]1Oc2cc(C#Cc3cccc(F)c3)ccc2S(=O)(=O)N([C@@H](C)CO)C[C@H]1C` is 1.30 log units higher in pIC50: 4.96 for the first, 6.26 for the second.

First: C[C@@H]1CN([C@@H](C)CO)S(=O)(=O)c2ccc(C#Cc3cccc(F)c3)cc2O[C@H]1CN(C)CCC1CCNCC1
Second: C[C@@H]1CN([C@@H](C)CO)S(=O)(=O)c2ccc(C#Cc3cccc(F)c3)cc2O[C@H]1CN(C)C(=O)NC1CC1
The pIC50 of the first is 0.87 log units lower: 5.13 for the first, 6.00 for the second.

`C[C@@H]1CN([C@@H](C)CO)S(=O)(=O)c2ccc(C#Cc3ccc(Cl)cc3)cc2O[C@H]1CN(C)C(=O)NC1CCCCC1` and `C[C@@H]1CN([C@@H](C)CO)S(=O)(=O)c2ccc(C#Cc3cccc(Cl)c3)cc2O[C@H]1CN(C)C(=O)NC1CCCCC1` are within 0.2 log units of each other in pIC50: 7.25 for the first, 7.22 for the second.

Going from `C[C@@H]1CN([C@@H](C)CO)S(=O)(=O)c2ccc(C#C[Si](C)(C)C)cc2O[C@H]1CN(C)C(=O)NC1CCCCC1` to `C[C@@H]1CN([C@@H](C)CO)S(=O)(=O)c2ccc(C#Cc3cncn3C)cc2O[C@H]1CN(C)C(=O)NC1CCCCC1`, the pIC50 falls from 6.85 to 5.80 (1.05 log units).

First: C[C@@H]1CN([C@@H](C)CO)S(=O)(=O)c2ccc(C#Cc3cccc(F)c3)cc2O[C@H]1CN(C)C(=O)c1ccno1
Second: C[C@@H]1CN([C@@H](C)CO)S(=O)(=O)c2ccc(C#Cc3cccc(F)c3)cc2O[C@H]1CN(C)C(=O)OC(C)(C)C
The pIC50 of the first is 1.08 log units lower: 4.72 for the first, 5.80 for the second. The second is the more potent here.

First: C[C@@H]1CN([C@@H](C)CO)S(=O)(=O)c2ccc(C#Cc3cccc(F)c3)cc2O[C@H]1CN(C)C(=O)NCC1CCCCC1
Second: C[C@@H]1CN([C@@H](C)CO)S(=O)(=O)c2ccc(C#Cc3cccc(F)c3)cc2O[C@H]1CN(C)C(=O)CC1CCCCC1
The pIC50 of the first is 0.36 log units higher: 6.80 for the first, 6.44 for the second. The first is the more potent here.

Going from `C[C@@H]1CN([C@H](C)CO)S(=O)(=O)c2ccc(C#Cc3cccc(F)c3)cc2O[C@@H]1CN(C)C(=O)NC1CCCCC1` to `C[C@H](CO)N1C[C@H](C)[C@@H](CN(C)C(=O)NC2CCCCC2)Oc2cc(C#Cc3cccc(F)c3)ccc2S1(=O)=O`, the pIC50 rises from 5.28 to 5.77 (0.49 log units). The second is the more potent here.

Going from `C[C@@H]1CN([C@@H](C)CN(C)C)S(=O)(=O)c2ccc(C#Cc3ccc(F)cc3)cc2O[C@H]1CN(C)C(=O)NC1CCCCC1` to `C[C@H](CO)N1C[C@H](C)[C@H](CN(C)C(=O)NC2CCCCC2)Oc2cc(C#Cc3cccc(F)c3)ccc2S1(=O)=O`, the pIC50 falls from 7.49 to < 4.70.

First: C[C@@H]1CN([C@@H](C)CO)S(=O)(=O)c2ccc(-c3cccnc3)cc2O[C@H]1CN(C)C(=O)NC1CCCCC1
Second: C[C@@H]1CN([C@@H](C)CO)S(=O)(=O)c2ccc(/C=C/c3ccccc3)cc2O[C@H]1CN(C)C(=O)NC1CCCCC1
The pIC50 of the first is 1.53 log units lower: 5.19 for the first, 6.72 for the second. The second is the more potent here.

First: C[C@@H]1CN([C@@H](C)CO)S(=O)(=O)c2ccc(C#Cc3cccc(F)c3)cc2O[C@H]1CN(C)C(=O)C1CCOCC1
Second: C[C@@H]1CN([C@@H](C)CO)S(=O)(=O)c2ccc(C#Cc3ccc(F)cn3)cc2O[C@H]1CN(C)C(=O)NC1CCCCC1
The pIC50 of the first is 1.49 log units lower: 5.10 for the first, 6.59 for the second.

`C[C@@H]1CN([C@@H](C)CO)S(=O)(=O)c2ccc(C#CC3CCCCC3)cc2O[C@H]1CN(C)C(=O)NC1CCCCC1` and `COc1ccc(OC[C@H](C)N2C[C@@H](C)[C@H](CN(C)C(=O)NC3CCCCC3)Oc3cc(C#Cc4cccnc4)ccc3S2(=O)=O)cc1` are within 0.2 log units of each other in pIC50: 7.05 for the first, 7.02 for the second.
